The source of these data is ChEMBL document CHEMBL4004783, “Penicisulfuranols A-F, Alkaloids from the Mangrove Endophytic Fungus Penicillium janthinellum HDN13-309” (J Nat Prod, 2017).

Assay [1] has as its system HeLa. In words: Cytotoxicity against human HeLa cells assessed as reduction in cell viability by SRB assay. Format: functional, cell-based. Summed up:
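HeLa human cervical carcinoma cells; cell growth read by sulforhodamine B (SRB) method; IC50 values reported.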
On the technique in general: Sulforhodamine B stains cellular protein and so reports cell mass.

Assay [2] deals with HL-60. As to the kind of experiment: Cytotoxicity against human HL60 cells assessed as reduction in cell viability by MTT assay. In kind it is functional, cell-based. Summed up: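 HL-60 human promyelocytic leukemia cells; viability read by MTT method; IC50 values reported.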
On the technique in general: Formazan colour is commonly taken as a measure of viable cells.

Each structure is given as a SMILES string. Structures can show the parent of a compound that is named as a salt.

In general, IC50 refers to the concentration that gives 50% inhibition. With `COc1ccc2c(c1OC)O[C@]1(C(=O)N3O[C@H]4[C@H](O)C=C[C@@H](O)[C@@]4(O)C[C@@]3(SC)C(=O)N1C)[C@@H]2SC`, the 50% inhibitory concentration (IC50) in assay [1] and in assay [2] was greater than 30 µM throughout.

Take `COc1ccc2c(c1OC)O[C@]13C(=O)N4O[C@H]5[C@H](O)C=C[C@@H](O)[C@@]5(O)C[C@@]4(SSS[C@H]21)C(=O)N3C`: the half-inhibitory concentration (IC50) in assay [1] was 0.3 µM; in assay [2], 1.2 µM.

In the case of `COc1ccc2c(c1OC)O[C@]13C(=O)N4O[C@H]5[C@H](O)C=C[C@@H](Cl)[C@@]5(O)C[C@@]4(SS[C@H]21)C(=O)N3C`, the 50% inhibitory concentration (IC50) in assay [1] came out at 0.5 µM; in assay [2] it was 0.1 µM.

For `COc1ccc2c(c1OC)O[C@]1(C(=O)N3O[C@H]4[C@H](O)C=C[C@@H](Cl)[C@@]4(O)C[C@@]3(SC)C(=O)N1C)[C@@H]2SC`, the IC50 in assay [1] and in assay [2] was greater than 30 µM in each case.

In the case of `COc1ccc2c(c1OC)O[C@]13C(=O)N4O[C@H]5[C@H](O)C=C[C@@H](O)[C@@]5(O)C[C@@]4(SS[C@H]21)C(=O)N3C`, the IC50 is 3.9 µM in assay [1] and 1.6 µM in assay [2]. In the case of `COc1cccc2c1O[C@]1(C(=O)N3O[C@H]4[C@H](O)C=C[C@@H](O)[C@@]4(O)C[C@@]3(SC)C(=O)N1C)[C@@H]2SC`, the 50% inhibitory concentration (IC50) in assay [1] and in assay [2] was greater than 30 µM throughout. As to `COc1cccc2c1C(=O)c1c(O)c3c(c(O)c1C2=O)C[C@@](O)(C(=O)CO)C[C@@H]3O[C@H]1C[C@H](N)[C@H](O)[C@H](C)O1` [DOXORUBICIN HYDROCHLORIDE], the half-inhibitory concentration (IC50) in assay [1] was 0.5 µM.
